Source: PubChem BioAssay AID1885 (Broad Institute, 2009)
Hit rate of the full screen: of about 300,000 compounds, about 4,400 (1.5%) were called active.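 Rule for the calls: active = mean inhibition across valid replicates above about 55% (limit read from the data); inconclusive = mean below that limit but half or more replicates reach it; inactive = mean below it, under half of replicates reach it.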 Many of the other results were omitted from the sample, so actives are more common in it than they were.

Test: inhibitors of intracellular T. cruzi growth, primary screen, luminescence, NIH3T3 host cells (AID 1885);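 note: signal also drops with host cell toxicity which is not excluded here; 0% = plate median of DMSO wells and 100% = zero luminescence signal; higher percent means less beta-gal luminescence so fewer parasites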
Conditions: T. cruzi beta-gal in NIH3T3, luminescence, 90 h; active compounds read high; concentration not given here
Summary of the method: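 compound dosing = single 50 nL compound addition per well in DMSO | material = NIH/3T3 host cells with β-galactosidase reporter T. cruzi | input = 5,000 host fibroblasts per well | timing = ≥90 h infection period, 3 h prior cell attachment | read-out basis = percent inhibition of parasite-derived β-gal signal | detection = GalScreen β-gal luminescence, detergent lysis, 60 min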

Row | Compound | inhibition
1 | COC(=O)c1cc(NC(=O)c2nn(C)c(=O)c3ccccc23)cc(C(=O)OC)c1 | -14.3% (inactive)
2 | COc1ccc(-c2cc(C(=O)N(C)CC(=O)Nc3ccccc3Cl)c3ccccc3n2)cc1OC | 9.44% (inactive)
3 | CC(C)CN(C(=O)Cn1c(=O)cnc2ccccc21)C1CCS(=O)(=O)C1 (configuration not stated) | 11% (inactive)
4 | CC(OC(=O)c1ccc(-n2cnnn2)cc1)C(=O)NCc1ccccc1 (configuration not stated) | -10.5% (inactive)
5 | Cc1cccc(C(=O)c2cccc(C)c2)c1 | -0.776% (inactive)
6 | O=C(NC1CCCCC1)C1CCC(CNS(=O)(=O)c2ccccc2)CC1 (configuration not stated) | -8.43% (inactive)
7 | CCOc1ccc(NC(=O)CCC(=O)NNC(=O)NC2CCCCC2)cc1 | 8.19% (inactive)
8 | O=C(NCC(c1ccco1)N1CCc2ccccc2C1)c1ccccc1Cl (configuration not stated) | -5.54% (inactive)
9 | O=C(NCC(c1cccs1)N1CCOCC1)c1cc(Cl)ccc1[N+](=O)[O-] (configuration not stated) | -4.39% (inactive)
10 | CC(C)(C)S(=O)(=O)c1ccccc1-c1noc(-c2ccccc2)c1C(N)=O | -8.06% (inactive)
11 | COc1ccc(C(=O)/C=C/c2ccc(-c3ccccc3)cc2)cc1CSCC(=O)O | -21% (inactive)
12 | CCN(CC)CCn1c2c(c(SCC(=O)Nc3ccc(C(C)C)cc3)nc1=O)CCC2 | 9.44% (inactive)
13 | Cc1c(Cl)c([N+](=O)[O-])nn1CCCC(=O)NC(C)c1ccccc1 (configuration not stated) | 6.9% (inactive)
14 | Cc1ccc(CN(Cc2cccnc2)C(=S)Nc2cc(Cl)ccc2C)cc1 | 77.2% (active)
15 | Cc1ccc(S(=O)(=O)NCCN2CCOCC2)cc1C | 1.47% (inactive)
16 | COC(=O)C1[C@H]2SC(C)(C)C(C(=O)OC)N2C(=O)N1Cc1nc2ccccc2s1 (some centres not stated) | -4.35% (inactive)
17 | CC1C(=O)Nc2ccccc2N1C(=O)c1ccc(F)cc1F (configuration not stated) | 0.146% (inactive)
18 | COc1ccc(CCNC(=O)c2cc3sccc3n2C)cc1OC | -11.3% (inactive)
19 | CC[C@@]12C(=O)N(c3ccccc3)C(=O)N1[C@H](c1ccc(Br)cc1)[C@@H]1C(=O)N(C(C)(C)C)C(=O)[C@@H]12 | 1.35% (inactive)
20 | NC(=O)c1ccccc1NC(=O)c1ccccc1F | -8.84% (inactive)
21 | C1CC1Cc1noc(CN2CCN(CC3CC3)CC2)n1 | 1.1% (inactive)

Row | Compound | inhibition
22 | O=C(Nc1nc2ccc([N+](=O)[O-])cc2s1)c1ccc(S(=O)(=O)N2CCCc3ccccc32)cc1 | 73.8% (active)
23 | CC(=O)Nc1nc2ccccc2n1Cc1ccc(C)cc1 | 79.7% (active)
24 | O=C(NC(Cc1ccccc1)C(=O)N1CCCC(C(F)(F)F)C1)c1ccccc1 (configuration not stated) | -16.5% (inactive)
25 | NC(=O)Cc1nc2scc(-c3ccc(Cl)cc3)c2c(=O)[nH]1 | -9.75% (inactive)
26 | CSc1nc2ccccc2cc1/C=C(\C#N)c1ccc(Cl)cc1Cl | 4.89% (inactive)
27 | Cn1c(=O)c(=O)n(C)c2cc(S(=O)(=O)NCCN3CCN(c4ccccc4F)CC3)ccc21 | 56% (active)
28 | O=C(Cc1nc2ccccc2[nH]c1=O)c1ccc(Cl)cc1 | 0.565% (inactive)
29 | CCOc1ccc2nc(N(CCN(C)C)C(=O)c3ccc4ccccc4c3)sc2c1 | 26.5% (inactive)
30 | Cc1ccc(Cc2nnc(SCC(=O)Nc3ccccc3C)[nH]c2=O)cc1 | -3.22% (inactive)
31 | CC1CCCCN1S(=O)(=O)c1ccc(S(=O)(=O)N(CC(=O)Nc2ccccc2)Cc2cccs2)cc1 (configuration not stated) | 57.2% (active)
32 | CCC1CCC/C1=N\NC(=O)c1ccc(Cl)cc1 (configuration not stated) | -10.7% (inactive)
33 | COc1ccc(CCNC(=O)CS(=O)(=O)Cc2nc(-c3ccc(C)cc3)oc2C)cc1OC | 5.37% (inactive)
34 | CCCCCN(C(=O)CCC(=O)OCCOc1ccc(OC)cc1)c1c(N)n(CCCC)c(=O)[nH]c1=O | 8.8% (inactive)
35 | COc1ccc(C(=O)CN2C(=O)NC3(CCc4ccccc43)C2=O)c(OC)c1 (configuration not stated) | 1.63% (inactive)
36 | COc1ccc(C(=O)C2CCCN(Cc3ccc4nonc4c3)C2)c(C)c1 (configuration not stated) | 20% (inactive)
37 | CCCOc1ccc(NC(=O)C2OC3OC(C)(C)OC3C3OC(C)(C)OC23)cc1 (configuration not stated) | 4.62% (inactive)
38 | N#CCc1c(C#N)c(N)nc(N2CCCC2)c1C#N | 8.26% (inactive)
39 | Cc1onc(-c2ccccc2Cl)c1C(=O)N(Cc1ccc(N(C)C)cc1)C(C)C | 37.7% (inactive)
40 | Cc1cc(C)c2[nH]c(=O)c(CN(Cc3ccccc3)C(=S)NCCCN(C)C)cc2c1 | 59.1% (active)
41 | Cc1ccc(N2CC(C(=O)Nc3cc(Cl)ccc3-n3cncn3)CC2=O)cc1 (configuration not stated) | -5.75% (inactive)
42 | O=C(N/N=C/c1cc(Br)c(O)c([N+](=O)[O-])c1)C(O)(c1ccccc1)c1ccccc1 | -7.65% (inactive)

Row | Compound | inhibition
43 | CC(C)CCNc1nc(N2CCCC2)c2c(c1C#N)CCN(C)C2 | 58.4% (active)
44 | CCNC(=O)COC(=O)CCNC(=O)c1cccc(C)c1 | 8.59% (inactive)
45 | COc1cc(N)c(Cl)cc1C(=O)OCC(=O)c1ccc2c(c1)NC(=O)CO2 | -2.39% (inactive)
46 | C=CS(=O)c1sc(Cl)c(N2CCOCC2)c1[N+](=O)[O-] (configuration not stated) | 69.9% (active)
47 | O=C(/C=C/c1ccc(Cl)c([N+](=O)[O-])c1)c1cccnc1 | 34% (inactive)
48 | Cc1c(C(=O)OCC(=O)N2CCCC2=O)oc2ccccc12 | -3.64% (inactive)
49 | COc1ccc(C2CC(c3ccc([N+](=O)[O-])cc3)=NN2C(C)=O)cc1 (configuration not stated) | 4.42% (inactive)
50 | Cc1c(C)n(Cc2ccc(Cl)cc2)c2ccc(C(=O)NCCCN3CCOCC3)cc12 | 12.7% (inactive)
51 | CC(C)(C)SCCNC(=O)c1cccc([N+](=O)[O-])c1 | -5.13% (inactive)
52 | O=C(Nc1cccc(Br)c1)c1ccc2snnc2c1 | 10.3% (inactive)
53 | CC(C)n1c(=O)[nH]c2cc(C(=O)Nc3ccccc3)ccc21 | -5.92% (inactive)
54 | O=C(/C=C/Sc1ncn[nH]1)c1ccc(Cl)cc1 | 56.1% (active)
55 | Cc1noc(C)c1CSCC(=O)Nc1ccc(Br)cc1Cl | 1.67% (inactive)
56 | Cc1ccccc1OCC(=O)NNC(=O)c1ccc(-n2cncn2)c([N+](=O)[O-])c1 | 14.2% (inactive)
57 | CN(c1ccccc1)S(=O)(=O)c1cccc(C(=O)NNC(=O)c2ccncc2)c1 | 5.43% (inactive)
58 | COc1ccc(NC(=O)CSc2nc(NS(=O)(=O)c3ccc(C)cc3)cc(=O)[nH]2)cc1 | 7.86% (inactive)
59 | Cc1cccc(-n2ncc(C#N)c2-n2cccc2)c1 | -8.8% (inactive)
60 | CCc1ccc2nc(N(CCCN(C)C)C(=O)c3ccc4c(c3)OCCO4)sc2c1 | 55.2% (active)
61 | COc1ccc(CCNC(=O)C2CCCN(Cc3nc(-c4cccc(Cl)c4)oc3C)C2)cc1OC (configuration not stated) | 61.6% (active)
62 | CC(C)Oc1c(Br)cc(Br)cc1/C=N/NC(N)=S | 66.9% (active)
